The source made the active and inactive calls. The rule behind the calls is not given here.
Key:
Rhodesain = Rhodesain (Trypanosoma brucei rhodesiense, UniProt Q95PM0); assay: Inhibition of Trypanosoma brucei rhodesiense rhodesain expressed in Pichia pastoris using Cbz-Phe-Arg-AMC as substrate after 15 to 30 mins by fluorescence spectrophotometric analysis
Cruzipain = Cruzipain (Trypanosoma cruzi, UniProt P25779); assay: Inhibition of Trypanosoma cruzi cruzain
Cathepsin B [1] = target: T1, Cathepsin B (Homo sapiens, UniProt P07858); assay: Inhibition of human cathepsin B
Procathepsin L [2] = target: T2, Procathepsin L (Homo sapiens, UniProt P07711); assay: Inhibition of human cathepsin L
Target sequence in this assay (P07711 whole entry): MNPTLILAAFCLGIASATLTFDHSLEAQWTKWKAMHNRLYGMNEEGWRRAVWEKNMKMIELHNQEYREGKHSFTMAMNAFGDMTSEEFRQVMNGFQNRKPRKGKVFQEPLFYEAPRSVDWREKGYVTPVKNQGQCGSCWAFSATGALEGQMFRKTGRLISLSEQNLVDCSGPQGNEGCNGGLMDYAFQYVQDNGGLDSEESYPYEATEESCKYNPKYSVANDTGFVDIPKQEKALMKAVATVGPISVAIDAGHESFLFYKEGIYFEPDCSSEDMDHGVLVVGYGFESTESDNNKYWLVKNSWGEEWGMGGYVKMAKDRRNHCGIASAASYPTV

Procathepsin L [3] = target: T2, Procathepsin L; assay: Reversible inhibition of human cathepsin L assessed as enzyme activity recovery at 0.1 to 5 times IC50 preincubated for 5 mins followed by substrate addition measured up to 1500 sec by dilution assay
Target sequence in this assay (P07711 114-333 limits assumed): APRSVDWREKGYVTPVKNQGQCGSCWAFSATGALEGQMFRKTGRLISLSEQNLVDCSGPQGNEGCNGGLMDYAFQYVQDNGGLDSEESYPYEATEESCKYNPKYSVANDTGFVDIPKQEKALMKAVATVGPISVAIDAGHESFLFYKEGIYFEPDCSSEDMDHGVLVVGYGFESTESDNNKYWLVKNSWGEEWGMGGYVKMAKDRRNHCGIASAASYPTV

[4] = tested on: Trypanosoma brucei brucei; assay: Antitrypanosomal activity against Trypanosoma brucei brucei expressing BS449 after 24 hrs by ATPlite-luciferase reporter gene assay; format: functional
[5] = tested on: Trypanosoma brucei brucei; assay: Antitrypanosomal activity against Trypanosoma brucei brucei expressing BS449 after 48 hrs by ATPlite-luciferase reporter gene assay; format: functional
[6] = tested on: Trypanosoma brucei brucei; assay: Antitrypanosomal activity against Trypanosoma brucei brucei expressing BS449 after 72 hrs by ATPlite-luciferase reporter gene assay; format: functional
[7] = Stability of the compound in HMI-9 medium after 24 hrs; format: physicochemical
[8] = target: Rhodesain (Trypanosoma brucei rhodesiense) (UniProt Q95PM0); assay: Reversible inhibition of Trypanosoma brucei rhodesiense rhodesain assessed as enzyme activity recovery preincubated for 5 mins followed by substrate addition measured after 30 mins by dialysis assay relative to control; design: scale not given: the % may be the effect or the level left
Chain of Rhodesain (Trypanosoma brucei rhodesiense) (Q95PM0 1-450): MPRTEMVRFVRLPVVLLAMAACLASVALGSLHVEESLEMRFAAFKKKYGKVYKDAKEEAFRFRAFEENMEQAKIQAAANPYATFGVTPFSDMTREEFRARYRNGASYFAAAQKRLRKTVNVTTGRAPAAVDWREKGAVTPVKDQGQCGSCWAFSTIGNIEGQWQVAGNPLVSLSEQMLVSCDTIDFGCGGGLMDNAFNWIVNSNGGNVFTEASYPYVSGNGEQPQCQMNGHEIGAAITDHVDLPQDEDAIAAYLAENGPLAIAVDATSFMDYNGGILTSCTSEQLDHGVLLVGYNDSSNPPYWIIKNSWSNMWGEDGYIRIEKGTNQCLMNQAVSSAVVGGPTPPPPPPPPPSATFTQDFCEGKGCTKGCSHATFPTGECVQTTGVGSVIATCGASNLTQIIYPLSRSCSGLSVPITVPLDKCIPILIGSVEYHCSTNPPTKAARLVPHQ

[9] = target: Rhodesain (Trypanosoma brucei rhodesiense) (UniProt Q95PM0); assay: Reversible inhibition of Trypanosoma brucei rhodesiense rhodesain assessed as enzyme activity recovery preincubated for 5 mins followed by substrate addition measured after 60 mins by dialysis assay relative to control; design: scale not given: the % may be the effect or the level left
[10] = target: Rhodesain (Trypanosoma brucei rhodesiense) (UniProt Q95PM0); assay: Reversible inhibition of Trypanosoma brucei rhodesiense rhodesain assessed as enzyme activity recovery preincubated for 5 mins followed by substrate addition measured after 90 mins by dialysis assay relative to control; design: scale not given: the % may be the effect or the level left
[11] = target: Rhodesain (Trypanosoma brucei rhodesiense) (UniProt Q95PM0); assay: Reversible inhibition of Trypanosoma brucei rhodesiense rhodesain assessed as enzyme activity recovery preincubated for 5 mins followed by substrate addition measured after 120 mins by dialysis assay relative to control; design: scale not given: the % may be the effect or the level left
Cathepsin B [12] = target: T1, Cathepsin B; assay: Reversible inhibition of human cathepsin B assessed as enzyme activity recovery at 0.1 to 5 times IC50 preincubated for 5 mins followed by substrate addition measured up to 1500 sec by dilution assay
[13] = target: Rhodesain (Trypanosoma brucei rhodesiense) (UniProt Q95PM0); assay: Binding affinity to Trypanosoma brucei rhodesiense 15N-labeled rhodesain expressed in Pichia pastoris at 1:1 molar ratio of protein:inhibitor incubated for 15 mins by 1H[…]TROSY-HSQC spectra analysis
In short: (§1)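 15N-labelled rhodesain was mixed with inhibitor at 1:1 mol/mol, incubated 15 min, and a 1H–15N TROSY-HSQC spectrum was recorded. Inhibitor in DMSO-d6 was then added to reach a 1:3 protein/inhibitor ratio, incubated a further 7 min, and the spectrum was re-recorded.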

[14] = target: Rhodesain (Trypanosoma brucei rhodesiense) (UniProt Q95PM0); assay: Binding affinity to Trypanosoma brucei rhodesiense 15N-labeled rhodesain expressed in Pichia pastoris at 1:3 molar ratio of protein:inhibitor incubated for 22 mins by 1H[…]TROSY-HSQC spectra analysis; in short: as §1

Chain of Rhodesain (Q95PM0 whole entry): as the sequence (Q95PM0 1-450) above
Chain of Cruzipain (P25779 whole entry): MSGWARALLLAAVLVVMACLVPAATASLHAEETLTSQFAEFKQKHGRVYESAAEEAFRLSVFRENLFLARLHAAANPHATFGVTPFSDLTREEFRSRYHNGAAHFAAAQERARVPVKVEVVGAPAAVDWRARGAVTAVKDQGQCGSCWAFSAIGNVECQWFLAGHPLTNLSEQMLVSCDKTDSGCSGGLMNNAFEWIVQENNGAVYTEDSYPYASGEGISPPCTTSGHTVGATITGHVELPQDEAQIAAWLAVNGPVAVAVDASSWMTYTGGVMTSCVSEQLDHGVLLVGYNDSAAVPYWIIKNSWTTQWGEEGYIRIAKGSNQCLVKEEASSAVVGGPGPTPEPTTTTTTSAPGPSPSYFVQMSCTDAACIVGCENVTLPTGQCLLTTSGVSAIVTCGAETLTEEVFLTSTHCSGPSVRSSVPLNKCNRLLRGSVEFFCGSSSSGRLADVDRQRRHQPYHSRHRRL

Row | SMILES | Ki (Rhodesain) [nM] | Ki (Cruzipain) [nM] | Ki (Cathepsin B [1]) [nM] | Ki (Procathepsin L [2]) [nM] | reversible inhibition (enzyme activity recovery) (Procathepsin L [3]) | EC50 [4] [nM] | EC50 [5] [nM] | EC50 [6] [nM] | Stability [7] | Activity [8] [%] | Activity [9] [%] | Activity [10] [%] | Activity [11] [%] | inhibition (Cathepsin B [12]) | Activity [13] | Activity [14]
1 | C[C@@H](/C=C/[N+](=O)[O-])NC(=O)[C@H](Cc1ccccc1)NC(=O)OCc1ccccc1 | 0.49 | 0.44 | 8 | 11 | Active | 5640 | 7170 | 10800 | Unstable |  |  |  |  |  |  | 
2 | N=C(NCCCCCCNC(=N)NC(=N)Nc1ccc(Cl)cc1)NC(=N)Nc1ccc(Cl)cc1 [CHLORHEXIDINE] |  |  |  |  |  | 430 | 410 | 430 |  |  |  |  |  |  |  | 
3 | CN1CCN(C(=O)N[C@@H](Cc2ccccc2)C(=O)N[C@H](/C=C/S(=O)(=O)c2ccccc2)CCc2ccccc2)CC1 |  |  |  |  |  |  |  |  |  | 0 | 2 | 0 | 3 |  |  | 
4 | O=C(N[C@@H](Cc1ccccc1)C(=O)N[C@H](/C=C/[N+](=O)[O-])CCc1ccccc1)OCc1ccccc1 | 4.2 | 11 | 34 | 19.6 |  | 1620 | 2100 | 3450 | Unstable |  |  |  |  |  |  | 
5 | CC(C)C[C@H](NC(=O)OCc1ccccc1)C(=O)N[C@H](/C=C/[N+](=O)[O-])CCc1ccccc1 | 14 | 17 | 72 | 27 |  |  |  |  |  | 22 | 46 | 76 | 110 |  |  | 
6 | C/C(=C\[C@H](C)NC(=O)[C@H](CC(C)C)NC(=O)OCc1ccccc1)[N+](=O)[O-] | 544 |  | 3200 | 2020 |  |  |  |  |  |  |  |  |  |  |  | 
7 | CC(C)C[C@H](NC(=O)OCc1ccccc1)C(=O)N[C@H](/C=C/[N+](=O)[O-])Cc1ccccc1 | 18 | 28 | 710 | 49 | Active |  |  |  |  |  |  |  |  |  |  | 
8 | CC(C)C[C@H](NC(=O)OCc1ccccc1)C(=O)N[C@@H](C)/C=C/[N+](=O)[O-] | 30 | 130 | 310 | 200 |  |  |  |  |  |  |  |  |  | Active |  | 
9 | C/C(=C\[C@H](C)NC(=O)[C@H](Cc1ccccc1)NC(=O)OCc1ccccc1)[N+](=O)[O-] | 50 |  | 6300 | 280 |  |  |  |  |  |  |  |  |  |  |  | 
10 | CC(C)C[C@@H](/C=C/[N+](=O)[O-])NC(=O)[C@H](Cc1ccccc1)NC(=O)OCc1ccccc1 | 6.5 | 16 | 68 | 30 | Active | 990 | 1310 | 2060 | Unstable | 16 | 24 | 29 | 47 |  | Active | Active
11 | O=C(N[C@@H](Cc1ccccc1)C(=O)N[C@H](/C=C/[N+](=O)[O-])Cc1ccccc1)OCc1ccccc1 | 29 | 130 | 310 | 110 |  |  |  |  |  |  |  |  |  |  |  | 
12 | CC(C)C[C@@H](/C=C/[N+](=O)[O-])NC(=O)[C@H](CC(C)C)NC(=O)OCc1ccccc1 | 18.4 | 25 | 210 | 46 | Active |  |  |  |  | 17 | 26 | 35 | 49 | Active |  | 
